Structures are written as SMILES. The source made the active and inactive calls. The calls are words filed in the database; no cut-off is given here.

One assay has as its system A2780. Description: Antiproliferative activity against human A2780 cells at 0.20 uM after 3 days by MTT assay. Type of assay: functional. The settings on record: A2780, 72 h.
The inhibition is the share of the control response that was lost under treatment. `CCCCCOC1(c2ccc(Br)cc2)SC=C(C)n2c1noc2=O` (stereo unspecified) had an inhibition at 0.2 µM of 0%.

System in a further assay: not listed separately
Nature of the assay: Antiproliferative activity against human A2780/DX3 cells after 3 days by MTT assay. The assay is classed as functional, cell-based.
Conditions: not given
The procedure, abridged:
(§1)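 Cells plated 6–8 h in 96-well plates. Compound alone, in duplicate at ≥5 concentrations (3-fold serial dilutions, top 100 μM), with final DMSO […] after predilution in FCS. After 3 days, MTT 4 h at 37 °C, formazan dissolved in DMSO, A540. IC50 taken from single dose–response curves; 3–4 experiments. A2780/DX3 kept doxorubicin-free 2–3 days beforehand.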
As for `O=c1onc2n1C=CSC2(O)c1ccc(Cl)cc1` (stereo unspecified), the IC5 amounted to 3.02 µM.
Compound `CC/C=C/COC1(c2ccc(Br)cc2)SC=C(C)n2c1noc2=O` (stereo unspecified) yielded an IC5 of 2.45 µM.
As to `CC/C=C\COC1(c2ccc(Cl)cc2)SC=C(C)n2c1noc2=O` (stereo unspecified), the IC5 was determined as 20.7 µM.
The same measure, in the same setting: with `CCCCCOC1(c2ccc(Br)cc2)SC=C(C)n2c1noc2=O` (stereo unspecified) the figure was 41.8 µM.
Regarding `CCCCCOC1(c2ccc(Cl)cc2)SC=C(C)n2c1noc2=O` (stereo unspecified), the IC5 stood at 19 µM.

Still in this assay, the particulars now being: Homo sapiens, A2780/DX3, 72 h.
The IC50 is the concentration at which inhibition is half-maximal. For `O=c1onc2n1C=CSC2(O)c1ccc(Cl)cc1` (stereo unspecified), the IC50 is over 100 µM.
For `CC/C=C/COC1(c2ccc(Br)cc2)SC=C(C)n2c1noc2=O` (stereo unspecified), it took 111 µM to reach half-maximal inhibition (IC50).
`CC/C=C\COC1(c2ccc(Cl)cc2)SC=C(C)n2c1noc2=O` (stereo unspecified) displayed an IC50 of 103 µM.
On to `CCCCCOC1(c2ccc(Br)cc2)SC=C(C)n2c1noc2=O` (stereo unspecified), for which the 50% inhibitory concentration (IC50) is over 100 µM.
For `CCCCCOC1(c2ccc(Cl)cc2)SC=C(C)n2c1noc2=O` (stereo unspecified), the IC50 is over 100 µM.

A further assay has as its system A2780. Description: Antiproliferative activity against human A2780 cells at 2.9 uM after 3 days by MTT assay. The assay is classed as functional. The settings on record: A2780, 72 h. (In general: Tetrazolium assays rely on reduction of a dye to a coloured formazan, in cell work by metabolically active cells.)
`CCCCCOC1(c2ccc(Cl)cc2)SC=C(C)n2c1noc2=O` (stereo unspecified) yielded an inhibition at 2.9 µM of 0%.

System in the next assay: not listed separately
Nature of the assay: Antiproliferative activity against human A2780/DX3 cells at 1.23 uM after 3 days by MTT assay. The settings on record: A2780/DX3, 72 h. The assay is classed as functional.
Compound `CC/C=C/COC1(c2ccc(Br)cc2)SC=C(C)n2c1noc2=O` (stereo unspecified) showed an inhibition at 1.23 µM of 0%.

System in the next assay: not listed separately
Nature of the assay: Antiproliferative activity against human A2780/DX3 cells at 15.6 uM after 3 days by MTT assay. The assay is classed as functional. The settings on record: A2780/DX3, 72 h.
In turn, `CCCCCOC1(c2ccc(Br)cc2)SC=C(C)n2c1noc2=O` (stereo unspecified) had an inhibition at 15.6 µM of 0%.

The subject of another assay is A2780. Nature of the assay: Antiproliferative activity against human A2780 cells at 0.14 uM after 3 days by MTT assay. The assay is classed as functional. To be noted: A2780, 72 h.
As to `O=c1onc2n1C=CSC2(O)c1ccc(Cl)cc1` (stereo unspecified), the inhibition at 0.14 µM is 0%.

System in another assay: not listed separately
Nature of the assay: Down regulation of P-gp 170 expression in human A2780/DX3 cells after 72 hrs by flow cytometry. Type of assay: functional, cell-based.
Conditions: not given
The procedure, abridged:
(§2)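 Cells exposed 72 h to compound at concentrations giving 5% or 0% growth inhibition. Then washed in PBS/2% FCS; 2.5 × 10^5 cells stained at 4 °C with anti-Pgp MM4.17 monoclonal, then FITC goat anti-mouse IgG, and analysed by flow cytometry.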
With `CC/C=C\COC1(c2ccc(Cl)cc2)SC=C(C)n2c1noc2=O` (stereo unspecified), the result was inactive.
For `CCCCCOC1(c2ccc(Br)cc2)SC=C(C)n2c1noc2=O` (stereo unspecified), the result was inactive.
As for `CCCCCOC1(c2ccc(Cl)cc2)SC=C(C)n2c1noc2=O` (stereo unspecified), the outcome was inactive.

For a further assay, the system named is A2780. Nature of the assay: Down regulation of P-gp 170 expression in human A2780 cells after 72 hrs by flow cytometry. Type of assay: functional, cell-based.
Conditions: not given
In short, it runs like this:
as §2
For `CC/C=C\COC1(c2ccc(Cl)cc2)SC=C(C)n2c1noc2=O` (stereo unspecified), the result was inactive.
With `CCCCCOC1(c2ccc(Br)cc2)SC=C(C)n2c1noc2=O` (stereo unspecified), the result was inactive.
Turning to `CCCCCOC1(c2ccc(Cl)cc2)SC=C(C)n2c1noc2=O` (stereo unspecified), the outcome was inactive.

The next assay relates to A2780 ADR. Nature of the assay: Reversal of P-gp 170-mediated multidrug resistance in human A2780/DX3 cells assessed as reduction in doxorubicin IC50 at IC5 pretreated for 6 hrs before doxorubicin administration measured after 3 days by MTT assay. On the set-up: scale not given: the % may be the effect or the level left.
Conditions: not given
The assay is classed as cell-based. The procedure, abridged:
(§3)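 A2780/DX3 cells went into medium holding the modulator at its MTT-derived 0% or 5% growth-inhibition concentration. Doxorubicin (30–0.048 μM serial dilutions, modulator kept constant) was added 6 h later. MTT (2 mg/mL) was added after 3 days for 4 h at 37 °C, formazan dissolved in DMSO, A540 read. IC50 came from dose–response curves, repeated 4–6 times. % reduction is versus doxorubicin alone in the same experiment. Kruskal–Wallis/Mann–Whitney tests.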
Regarding `O=c1onc2n1C=CSC2(O)c1ccc(Cl)cc1` (stereo unspecified), the Activity came out at 10%.
Take `CC/C=C/COC1(c2ccc(Br)cc2)SC=C(C)n2c1noc2=O` (stereo unspecified): the Activity was -23%.
Turning to `CC/C=C\COC1(c2ccc(Cl)cc2)SC=C(C)n2c1noc2=O` (stereo unspecified), the Activity is -47%.
On to `CCCCCOC1(c2ccc(Br)cc2)SC=C(C)n2c1noc2=O` (stereo unspecified), for which the Activity was -43%.
In the case of `CCCCCOC1(c2ccc(Cl)cc2)SC=C(C)n2c1noc2=O` (stereo unspecified), the Activity was -38%.

System in the next assay: not listed separately
Description: Antiproliferative activity against human A2780/DX3 cells at 2.40 uM after 3 days by MTT assay. Type of assay: functional. To be noted: A2780/DX3, 72 h.
For `CC/C=C\COC1(c2ccc(Cl)cc2)SC=C(C)n2c1noc2=O` (stereo unspecified), the inhibition at 2.4 µM is 0%.

System in the next assay: not listed separately
Nature of the assay: Antiproliferative activity against human A2780/DX3 cells at 4.0 uM after 3 days by MTT assay. The assay is classed as functional. The settings on record: A2780/DX3, 72 h.
Compound `CCCCCOC1(c2ccc(Cl)cc2)SC=C(C)n2c1noc2=O` (stereo unspecified) yielded an inhibition at 4 µM of 0%.

Another assay has as its system A2780. Nature of the assay: Antiproliferative activity against human A2780 cells after 3 days by MTT assay.
Conditions: not given
Type of assay: functional, cell-based. The procedure, abridged:
as §1
Turning to `O=c1onc2n1C=CSC2(O)c1ccc(Cl)cc1` (stereo unspecified), the IC5 was found to be 0.48 µM.
The same measure, in the same setting: to `CC/C=C/COC1(c2ccc(Br)cc2)SC=C(C)n2c1noc2=O` (stereo unspecified) belongs 1.9 µM; to `CC/C=C\COC1(c2ccc(Cl)cc2)SC=C(C)n2c1noc2=O` (stereo unspecified), 3.5 µM; to `CCCCCOC1(c2ccc(Br)cc2)SC=C(C)n2c1noc2=O` (stereo unspecified), 2.6 µM.
`CCCCCOC1(c2ccc(Cl)cc2)SC=C(C)n2c1noc2=O` (stereo unspecified) showed an IC5 of 7.8 µM.

The assay is the same for the next values; noted with them: Homo sapiens, A2780, 72 h.
`O=c1onc2n1C=CSC2(O)c1ccc(Cl)cc1` (stereo unspecified) came in with an IC50 of over 100 µM.
Regarding `CC/C=C/COC1(c2ccc(Br)cc2)SC=C(C)n2c1noc2=O` (stereo unspecified), the midpoint of inhibition, the IC50, lay at 59 µM.
In the case of `CC/C=C\COC1(c2ccc(Cl)cc2)SC=C(C)n2c1noc2=O` (stereo unspecified), the midpoint of inhibition, the IC50, lay at 55 µM.
As to `CCCCCOC1(c2ccc(Br)cc2)SC=C(C)n2c1noc2=O` (stereo unspecified), inhibition was half-maximal at 108 µM (IC50).
Compound `CCCCCOC1(c2ccc(Cl)cc2)SC=C(C)n2c1noc2=O` (stereo unspecified) had a half-inhibitory concentration (IC50) of over 100 µM.

The subject of a further assay is A2780. Nature of the assay: Antiproliferative activity against human A2780 cells at 2.20 uM after 3 days by MTT assay. The assay is classed as functional. To be noted: A2780, 72 h.
Take `CC/C=C\COC1(c2ccc(Cl)cc2)SC=C(C)n2c1noc2=O` (stereo unspecified): the inhibition at 2.2 µM stood at 0%.

For another assay, the system named is A2780. Nature of the assay: Antiproliferative activity against human A2780 cells at 1.3 uM after 3 days by MTT assay. The assay is classed as functional. To be noted: A2780, 72 h.
In turn, `CC/C=C/COC1(c2ccc(Br)cc2)SC=C(C)n2c1noc2=O` (stereo unspecified) came in with an inhibition at 1.3 µM of 0%.

Another assay relates to A2780 ADR. Nature of the assay: Reversal of P-gp 170-mediated multidrug resistance in human A2780/DX3 cells assessed as increase in intracellular doxorubicin accumulation at 5 times IC5 pretreated for 2 hrs before doxorubicin administration measured after 2 hrs by flow cytometry. Type of assay: cell-based.
Conditions: not given
In short, it runs like this: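 A2780/DX3 cells (kept in 0.1 μM doxorubicin, drug withdrawn 2–3 days before use) seeded in flasks, grown 24 h to 75–85% confluence. Modulator given at five times the 5%-growth-inhibition concentration for 2 h, then 10 μM doxorubicin for 2 h more. Cells trypsinized, fixed in 3.7% paraformaldehyde/2% sucrose in PBS. Flow cytometry, 488 nm excitation, 575 nm bandpass. Read-out is MFI, with % increase taken from the MFI ratio to doxorubicin alone.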
For orientation: In flow cytometry, cells or beads pass a laser one at a time.
In the case of `O=c1onc2n1C=CSC2(O)c1ccc(Cl)cc1` (stereo unspecified), the Activity was under 48%.
For `CC/C=C/COC1(c2ccc(Br)cc2)SC=C(C)n2c1noc2=O` (stereo unspecified), the Activity is under 48%.
With `CC/C=C\COC1(c2ccc(Cl)cc2)SC=C(C)n2c1noc2=O` (stereo unspecified), the Activity came to 429%.
Take `CCCCCOC1(c2ccc(Br)cc2)SC=C(C)n2c1noc2=O` (stereo unspecified): the Activity amounted to 52%.
On to `CCCCCOC1(c2ccc(Cl)cc2)SC=C(C)n2c1noc2=O` (stereo unspecified), for which the Activity was 248%.

System in a further assay: not listed separately
Nature of the assay: Antiproliferative activity against human A2780/DX3 cells at 0.81 uM after 3 days by MTT assay. Type of assay: functional. The settings on record: A2780/DX3, 72 h.
`O=c1onc2n1C=CSC2(O)c1ccc(Cl)cc1` (stereo unspecified) registered an inhibition at 0.81 µM of 0%.

A further assay relates to A2780 ADR. Description: Reversal of P-gp 170-mediated multidrug resistance in human A2780/DX3 cells assessed as reduction in doxorubicin IC50 at IC0 pretreated for 6 hrs before doxorubicin administration measured after 3 days by MTT assay. On the set-up: scale not given: the % may be the effect or the level left.
Conditions: not given
Type of assay: cell-based. The procedure, abridged: as §3
Consider `O=c1onc2n1C=CSC2(O)c1ccc(Cl)cc1` (stereo unspecified), for which the Activity came to 3%.
Regarding `CC/C=C/COC1(c2ccc(Br)cc2)SC=C(C)n2c1noc2=O` (stereo unspecified), the Activity was -8%.
For `CC/C=C\COC1(c2ccc(Cl)cc2)SC=C(C)n2c1noc2=O` (stereo unspecified), the Activity is -9%.
Consider `CCCCCOC1(c2ccc(Br)cc2)SC=C(C)n2c1noc2=O` (stereo unspecified), for which the Activity was -31%.
As for `CCCCCOC1(c2ccc(Cl)cc2)SC=C(C)n2c1noc2=O` (stereo unspecified), the Activity was -39%.
